In PMC12376074 (Toxicology in vitro : an international journal published in …, 2019):
pIC50: −log10 of the molar value. Read-outs that look alike come from different tables or passages of the source. Each block holds one compound with its values, some of them ahead of it.

Legend:
HepG2 cells [1] = assay: MTT cell viability assay; format: cell-based, human; conditions: read-out: IC50 on cell growth
HepG2 cells [2] = assay: LDH release assay; format: cell-based, human; conditions: 48 h, concentrations above the 0.5 IC50
HepG2 cells [3] = assay: Caspase-3/7 activity measurement; format: cell-based, human; conditions: 0.1 IC50, 0.5 IC50 and IC50, 48 h
cleaved caspase-3 = assay: Western blot of cleaved caspase-3 in HepG2 cells; format: cell-based, human; conditions: 48 h
Bcl-2, Mcl-1, Bax = assay: Western blot of Bcl-2 family proteins in HepG2 cells; format: cell-based, human; conditions: 48 h
[4] = tested on: phosphorylation of p38, JNK, and ERK1/2; assay: Western blot of MAPK phosphorylation in HepG2 cells; format: cell-based, human; conditions: 48 h
[5] = cited from earlier work
[6] = MTT cell viability assay, CYP vector cells; format: cell-based; conditions: human, HepG2/CYP vector cells (empty-vector control), ADQ 1.56–50 μM
[7] = MTT cell viability assay, CYP1A1 cells; format: cell-based; conditions: human, HepG2 cells overexpressing CYP1A1
[8] = MTT cell viability assay, CYP1A2 cells; format: cell-based; conditions: human, HepG2 cells overexpressing CYP1A2
[9] = MTT cell viability assay, CYP1B1 cells; format: cell-based; conditions: human, HepG2 cells overexpressing human CYP1B1
[10] = MTT cell viability assay, CYP2C8 cells; format: cell-based; conditions: human, HepG2 cells overexpressing CYP2C8, IC50, CYP2C8 overexpressing cells, ADQ 1.56–50 μM
[11] = MTT cell viability assay, CYP2C19 cells; format: cell-based; conditions: human, HepG2 cells overexpressing CYP2C19
[12] = MTT cell viability assay, CYP3A4 cells; format: cell-based; conditions: human, HepG2 cells overexpressing CYP3A4, IC50, CYP3A4 overexpressing cells
[13] = MTT cell viability assay, CYP3A5 cells; format: cell-based; conditions: human, HepG2 cells overexpressing CYP3A5
[14] = tested on: HepG2 cells overexpressing CYP3A4; assay: Toxicity of CYP inhibitor to CYP3A4 cells; format: cell-based, human; conditions: 30 μM
CYP3A4 = assay: Western blot of CYP3A4 expression; format: cell-based, human; conditions: 30 μM, CYP3A4 overexpressing cells, 48 h
Outline: (§1)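 HepG2 cells overexpressing CYP2C8 or CYP3A4 were co-incubated 48 h with test compound, with or without 30 μM rifampicin or ketoconazole. RIPA lysates (protease inhibitors, 30 min on ice, 12,000g) were BCA-quantified, and 20–60 μg protein was run on 10% SDS-PAGE and blotted to PVDF. Blots were probed with goat polyclonal anti-CYP2C8 or mouse monoclonal anti-CYP3A4, detected by ECL, and quantified against β-actin.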

[15] = tested on: HepG2 cells overexpressing CYP2C8; assay: Toxicity of CYP inhibitor to CYP2C8 cells; format: cell-based, human; conditions: 30 μM
CYP2C8 = assay: Western blot of CYP2C8 expression; format: cell-based, human; conditions: 30 μM, CYP2C8 overexpressing cells, 48 h
Outline: as §1

pIC50 (HepG2 cells [1]; HepG2 cells, 1.56–50 μM, 48 h, MTT): 4.82 | LDH release relative to vehicle control (HepG2 cells [2]): > 4 fold
SMILES: CCNCc1cc(Nc2ccnc3cc(Cl)ccc23)ccc1O [NADQ, N-desethylamodiaquine]
caspase-3/7 activity (HepG2 cells [3]): increased the activity of caspase-3/7 in a concentration-dependent manner | expression level of cleaved caspase-3 (cleaved caspase-3): increase | expression level of pro-apoptotic member Bax (Bcl-2, Mcl-1, Bax): no change | expression levels of anti-apoptotic members Bcl-2 and Mcl-1 (Bcl-2, Mcl-1, Bax): no change | phosphorylation of p38, JNK, and ERK1/2 [4]: markedly increased | half-life (t1/2) of NADQ relative to ADQ (longer) ([5]; after oral administration of ADQ, ref Laurent et al., 1993, Scarsi et al., 2014): 20- to 50 fold | Cmax of NADQ in vivo relative to ADQ (higher) ([5]; in vivo, ref Lai et al., 2009): > 20 fold

pIC50 (HepG2 cells [1]; Homo sapiens, HepG2, 48 h): 4.76
SMILES: CCN(CC)Cc1cc(Nc2ccnc3cc(Cl)ccc23)ccc1O [ADQ, Amodiaquine]
caspase-3/7 activity (HepG2 cells [3]): increased the activity of caspase-3/7 in a concentration-dependent manner | expression level of cleaved caspase-3 (cleaved caspase-3): increase | expression level of pro-apoptotic member Bax (Bcl-2, Mcl-1, Bax): increased | expression levels of anti-apoptotic members Bcl-2 and Mcl-1 (Bcl-2, Mcl-1, Bax): decreased | phosphorylation of p38, JNK, and ERK1/2 [4]: no change | IC50 at 48 h [6]: 17.1 µM | IC50 at 48 h [7]: 26.4 µM | IC50 at 48 h [8]: 18.7 µM | IC50 at 48 h [9]: 25.7 µM | IC50 at 48 h [10]: 11.7 µM | IC50 at 48 h [11]: 17.3 µM | IC50 at 48 h ([12]; ADQ 1.56–50 μM): 14 µM | IC50 at 48 h ([12]; ADQ 3.13–50 μM, no CYP inhibitor): 14.8 µM | IC50 at 48 h [13]: 17.1 µM

SMILES: CC(=O)N1CCN(c2ccc(OCC3COC(Cn4ccnc4)(c4ccc(Cl)cc4Cl)O3)cc2)CC1 (stereo not shown) [ketoconazole]
toxicity of the CYP inhibitor to cells [14]: not toxic | expression level of CYP3A4 (CYP3A4): markedly reduced

expression level of CYP2C8 (CYP2C8): markedly reduced
SMILES: CO[C@H]1/C=C/O[C@@]2(C)Oc3c(C)c(O)c4c(O)c(c(/C=N/N5CCN(C)CC5)c(O)c4c3C2=O)NC(=O)/C(C)=C\C=C\[C@H](C)[C@H](O)[C@@H](C)[C@@H](O)[C@@H](C)[C@H](OC(C)=O)[C@@H]1C [rifampicin]
toxicity of the CYP inhibitor to cells [15]: not toxic
